Experimental data published in ChEMBL document CHEMBL3588757, “Structure-based design, synthesis and biological testing of piperazine-linked bis-epipodophyllotoxin etoposide analogs” (Bioorg Med Chem, 2015).

Assays:
Format in all cases: functional
[1] = system: MDA-MB-468; assay: Cytotoxicity against human MDA-MB-468 cells assessed as cell growth at 0.5 uM by SRB assay; conditions: read-out: Activity
[2] = system: T47D; assay: Cytotoxicity against human T47D cells by SRB assay
Method in brief: (§1)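 NCI-60 panel screen; 5-dose testing giving GI50 per cell line, plus a single 10 µM one-dose test. Method details not given beyond the NCI screen.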

[3] = system: TK-10; assay: Cytotoxicity against human TK10 cells assessed as cell growth at 0.05 uM by SRB assay; conditions: read-out: Activity
[4] = Cytotoxicity against human NCI-ADR-RES cells assessed as cell growth at 5 uM by SRB assay; conditions: read-out: Activity
[5] = system: RPMI-8226; assay: Cytotoxicity against human RPMI8226 cells assessed as cell growth at 50 uM by SRB assay; conditions: read-out: Activity
[6] = system: LOX IMVI; assay: Cytotoxicity against human LOXIMVI cells by SRB assay; method in brief: as §1
[7] = system: PC-3; assay: Cytotoxicity against human PC3 cells assessed as cell growth at 0.05 uM by SRB assay; conditions: read-out: Activity
[8] = system: HOP-92; assay: Cytotoxicity against human HOP92 cells assessed as cell growth at 5 uM by SRB assay; conditions: read-out: Activity
Method in brief: (§2)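 Measured in the NCI-60 human tumour cell line panel using five-dose testing. Growth was recorded at each dose for each cell line, and a GI50 was derived for each line.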

[9] = system: UACC-257; assay: Cytotoxicity against human UACC257 cells assessed as cell growth at 5 uM by SRB assay; conditions: read-out: Activity
[10] = system: TK-10; assay: Cytotoxicity against human TK10 cells assessed as cell growth at 50 uM by SRB assay; conditions: read-out: Activity
[11] = system: MDA-MB-468; assay: Cytotoxicity against human MDA-MB-468 cells assessed as cell growth at 50 uM by SRB assay; conditions: read-out: Activity
[12] = system: HCT-116; assay: Cytotoxicity against human HCT116 cells assessed as cell growth at 0.005 uM by SRB assay; conditions: read-out: Activity; method in brief: as §2
[13] = system: A549; assay: Cytotoxicity against human A549/ATCC cells by SRB assay
[14] = system: NCI-H522; assay: Cytotoxicity against human NCI-H522 cells assessed as cell growth at 0.005 uM by SRB assay; conditions: read-out: Activity
[15] = system: KM12; assay: Cytotoxicity against human KM12 cells assessed as cell growth at 0.005 uM by SRB assay; conditions: read-out: Activity
[16] = system: SN12C; assay: Cytotoxicity against human SN12C cells assessed as cell growth at 0.005 uM by SRB assay; conditions: read-out: Activity
[17] = Cytotoxicity against human NCI-ADR-RES cells by SRB assay; method in brief: as §1
[18] = system: M14; assay: Cytotoxicity against human M14 cells assessed as cell growth at 0.05 uM by SRB assay; conditions: read-out: Activity
[19] = system: NCI-H522; assay: Cytotoxicity against human NCI-H522 cells assessed as cell growth at 0.5 uM by SRB assay; conditions: read-out: Activity
[20] = system: CAKI-1; assay: Cytotoxicity against human Caki1 cells assessed as cell growth at 0.05 uM by SRB assay; conditions: read-out: Activity
[21] = Cytotoxicity against human Hs578T cells assessed as cell growth at 5 uM by SRB assay; conditions: Hs-578T, read-out: Activity; method in brief: as §2
[22] = system: OVCAR-3; assay: Cytotoxicity against human OVCAR3 cells assessed as cell growth at 0.5 uM by SRB assay; conditions: read-out: Activity
[23] = system: NCI-H522; assay: Cytotoxicity against human NCI-H522 cells assessed as cell growth at 50 uM by SRB assay; conditions: read-out: Activity
[24] = system: U-251; assay: Cytotoxicity against human U251 cells by SRB assay; method in brief: as §1
[25] = system: BT-549; assay: Cytotoxicity against human BT549 cells assessed as cell growth at 0.005 uM by SRB assay; conditions: read-out: Activity
[26] = system: SF-268; assay: Cytotoxicity against human SF268 cells assessed as cell growth at 0.05 uM by SRB assay; conditions: read-out: Activity
[27] = system: M14; assay: Cytotoxicity against human M14 cells by SRB assay; method in brief: as §1
[28] = system: KM12; assay: Cytotoxicity against human KM12 cells assessed as cell growth at 50 uM by SRB assay; conditions: read-out: Activity
[29] = system: NCI-H522; assay: Cytotoxicity against human NCI-H522 cells by SRB assay; method in brief: as §1
[30] = system: LOX IMVI; assay: Cytotoxicity against human LOXIMVI cells assessed as cell growth at 5 uM by SRB assay; conditions: read-out: Activity
[31] = system: A498; assay: Cytotoxicity against human A498 cells by SRB assay
[32] = system: SK-MEL-28; assay: Cytotoxicity against human SK-MEL-28 cells assessed as cell growth at 0.5 uM by SRB assay; conditions: read-out: Activity
[33] = system: T47D; assay: Cytotoxicity against human T47D cells assessed as cell growth at 0.05 uM by SRB assay; conditions: read-out: Activity
[34] = system: 786-0; assay: Cytotoxicity against human 786-0 cells assessed as cell growth at 0.5 uM by SRB assay; conditions: read-out: Activity
[35] = system: 786-0; assay: Cytotoxicity against human 786-0 cells by SRB assay
[36] = system: HL-60(TB); assay: Cytotoxicity against human HL-60(TB) cells assessed as cell growth at 0.5 uM by SRB assay; conditions: read-out: Activity; method in brief: as §2
[37] = system: SF-295; assay: Cytotoxicity against human SF295 cells assessed as cell growth at 5 uM by SRB assay; conditions: read-out: Activity
[38] = system: MOLT-4; assay: Cytotoxicity against human MOLT4 cells by SRB assay; method in brief: as §1
[39] = system: SN12C; assay: Cytotoxicity against human SN12C cells assessed as cell growth at 0.5 uM by SRB assay; conditions: read-out: Activity
[40] = system: UACC-257; assay: Cytotoxicity against human UACC257 cells assessed as cell growth at 0.05 uM by SRB assay; conditions: read-out: Activity
[41] = read-out: LC50 (the source's name)
[42] = read-out: pLC50 (the source's name) (converted)

COc1cc([C@@H]2c3cc4c(cc3[C@@H](NC(=O)CN3CCN(CCCCCCN5CCN(CC(=O)N[C@@H]6c7cc8c(cc7[C@@H](c7cc(OC)c(O)c(OC)c7)[C@H]7C(=O)OC[C@@H]76)OCO8)CC5)CC3)[C@H]3COC(=O)[C@H]23)OCO4)cc(OC)c1O
growth at 0.5 µM [1]: 83%
GI50 ([2]; read-out: GI50): 2.01 µM
CC50 [2, 41]: > 50 µM
TGI ([2]; read-out: TGI): > 50 µM
GI50 ([2]; read-out: pGI50 (converted)): 2 µM
CC50 [2, 42]: > 50.1 µM
TGI ([2]; read-out: pTGI (converted)): > 50.1 µM
growth at 0.05 µM [3]: 98%
growth at 5 µM [4]: 107%
growth at 50 µM [5]: -13%
GI50 ([6]; read-out: GI50): 0.966 µM
CC50 [6, 41]: > 50 µM
TGI ([6]; read-out: TGI): 28 µM
GI50 ([6]; read-out: pGI50 (converted)): 0.977 µM
CC50 [6, 42]: > 50.1 µM
TGI ([6]; read-out: pTGI (converted)): 28.2 µM
growth at 0.05 µM [7]: 90%
growth at 5 µM [8]: 30%
growth at 5 µM [9]: 62%
growth at 50 µM [10]: 63%
growth at 50 µM [11]: -33%
growth at 0.005 µM [12]: 93%
GI50 ([13]; read-out: GI50): 0.919 µM
CC50 [13, 41]: > 50 µM
TGI ([13]; read-out: TGI): 15.2 µM
GI50 ([13]; read-out: pGI50 (converted)): 0.912 µM
CC50 [13, 42]: > 50.1 µM
TGI ([13]; read-out: pTGI (converted)): 15.1 µM
growth at 0.005 µM [14]: 99%
growth at 0.005 µM [15]: 103%
growth at 0.005 µM [16]: 96%
GI50 ([17]; read-out: GI50): > 50 µM
CC50 [17, 41]: > 50 µM
TGI ([17]; read-out: TGI): > 50 µM
GI50 ([17]; read-out: pGI50 (converted)): > 50.1 µM
CC50 [17, 42]: > 50.1 µM
TGI ([17]; read-out: pTGI): > 50.1 µM
growth at 0.05 µM [18]: 94%
growth at 0.5 µM [19]: 75%
growth at 0.05 µM [20]: 93%
growth at 5 µM [21]: 64%
growth at 0.5 µM [22]: 103%
growth at 50 µM [23]: -16%
GI50 ([24]; read-out: GI50): 1.56 µM
CC50 [24, 41]: > 50 µM
TGI ([24]; read-out: TGI): 25.1 µM
GI50 ([24]; read-out: pGI50 (converted)): 1.55 µM
CC50 [24, 42]: > 50.1 µM
TGI ([24]; read-out: pTGI (converted)): 25.1 µM
growth at 0.005 µM [25]: 86%
growth at 0.05 µM [26]: 100%
GI50 ([27]; read-out: GI50): 2.31 µM
CC50 [27, 41]: > 50 µM
TGI ([27]; read-out: TGI): 22.1 µM
GI50 ([27]; read-out: pGI50 (converted)): 2.29 µM
CC50 [27, 42]: > 50.1 µM
TGI ([27]; read-out: pTGI (converted)): 21.9 µM
growth at 50 µM [28]: 10%
GI50 ([29]; read-out: GI50): 5.13 µM
CC50 [29, 41]: > 50 µM
TGI ([29]; read-out: TGI): 28.8 µM
GI50 ([29]; read-out: pGI50 (converted)): 5.13 µM
CC50 [29, 42]: > 50.1 µM
TGI ([29]; read-out: pTGI (converted)): 28.8 µM
growth at 5 µM [30]: 23%
GI50 ([31]; read-out: GI50): 5.74 µM
CC50 [31, 41]: > 50 µM
TGI ([31]; read-out: TGI): 35.2 µM
GI50 ([31]; read-out: pGI50 (converted)): 5.75 µM
CC50 [31, 42]: > 50.1 µM
TGI ([31]; read-out: pTGI (converted)): 35.5 µM
growth at 0.5 µM [32]: 91%
growth at 0.05 µM [33]: 90%
growth at 0.5 µM [34]: 82%
GI50 ([35]; read-out: GI50): 2.86 µM
CC50 [35, 41]: > 50 µM
TGI ([35]; read-out: TGI): 31.7 µM
GI50 ([35]; read-out: pGI50 (converted)): 2.88 µM
CC50 [35, 42]: > 50.1 µM
TGI ([35]; read-out: pTGI (converted)): 31.6 µM
growth at 0.5 µM [36]: 60%
growth at 5 µM [37]: 50%
GI50 ([38]; read-out: GI50): 0.233 µM
CC50 [38, 41]: > 50 µM
TGI ([38]; read-out: TGI): > 50 µM
GI50 ([38]; read-out: pGI50 (converted)): 0.234 µM
CC50 [38, 42]: > 50.1 µM
TGI ([38]; read-out: pTGI (converted)): > 50.1 µM
growth at 0.5 µM [39]: 78%
growth at 0.05 µM [40]: 113%
